Experimental data published in ChEMBL document CHEMBL4339223, “Polycyclic Maleimide-based Scaffold as New Privileged Structure for Navigating the Cannabinoid System Opportunities” (ACS Med Chem Lett, 2019).
Active and inactive are the calls of the source. The calls are words filed in the database; no cut-off is given here.

Key:
Cannabinoid receptor 1 [1] = biological target: T1, Cannabinoid receptor 1 (Homo sapiens, UniProt P21554); experiment: Displacement of [3H]-CP55940 from human recombinant cannabinoid CB1 receptor expressed in HEK293 cell membranes incubated for 90 mins by Cheng-Prusoff equation analysis
Summary of the method: (§1)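 Competition binding against [3H]-CP55940 on human recombinant CB1 or CB2 receptor, with increasing concentrations of test compound. IC50 was obtained by nonlinear regression of the inhibition of radioligand binding. Ki was calculated with the Cheng–Prusoff equation, and only where IC50 was below 10 μM.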

Cannabinoid receptor 2 [2] = biological target: T2, Cannabinoid receptor 2 (Homo sapiens, UniProt P34972); experiment: Displacement of [3H]-CP55940 from human recombinant cannabinoid CB2 receptor expressed in HEK293 cell membranes incubated for 90 mins by Cheng-Prusoff equation analysis; summary of the method: as §1
Cannabinoid receptor 1 [3] = biological target: T1, Cannabinoid receptor 1; experiment: Displacement of [3H]-CP55940 from human recombinant cannabinoid CB1 receptor expressed in HEK293 cell membranes incubated for 90 mins; summary of the method: as §1
Cannabinoid receptor 2 [4] = biological target: T2, Cannabinoid receptor 2; experiment: Displacement of [3H]-CP55940 from human recombinant cannabinoid CB2 receptor expressed in HEK293 cell membranes incubated for 90 mins; summary of the method: as §1
Cannabinoid receptor 2 [5] = biological target: T2, Cannabinoid receptor 2; experiment: Activity at human recombinant cannabinoid CB2 receptor expressed in CHOK1 cells assessed as induction of cAMP content back to basal condition up to 25 uM pre-incubated for 15 mins before NKH-477 stimulation for 30 mins by chemiluminescent detection based cAMP Hunter assay; type: functional, cell-based
Cannabinoid receptor 2 [6] = biological target: T2, Cannabinoid receptor 2; experiment: Noncompetitive antagonist activity at human recombinant cannabinoid CB2 receptor expressed in CHOK1 cells assessed as inhibition of NKH-477-induced cAMP accumulation by measuring parallel shifts of NKH-477 concentration-response curves pre-incubated for 15 mins before NKH-477 stimulation for 30 mins by chemiluminescent detection based cAMP Hunter assay based Schild plot analysis; type: functional, cell-based
Summary of the method: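 Functional cAMP assay under NKH-477 (water-soluble forskolin analog) stimulation. JWH-133 concentration–response curves were run alone and with several concentrations of the antagonist. The concentration ratio was taken as EC50 of JWH-133 with antagonist divided by the concentration giving the same response without it. log(CR–1) was plotted against log antagonist concentration, and the Schild slope came from linear regression.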

Cannabinoid receptor 2 [7] = biological target: T2, Cannabinoid receptor 2; experiment: Noncompetitive antagonist activity at human recombinant cannabinoid CB2 receptor expressed in CHOK1 cells assessed as inhibition of NKH-477-induced cAMP accumulation pre-incubated for 15 mins before NKH-477 stimulation for 30 mins by chemiluminescent detection based cAMP Hunter assay; type: functional, cell-based
[8] = biological target: Glycogen synthase kinase-3 beta (Homo sapiens, UniProt P49841); experiment: inhibition of GSK3beta (unknown origin) by LANCE Ultra TR-FRET assay
[9] = Inhibition of calcium channel in human SH-SY5Y cells assessed as blockade of 70 mM potassium-evoked depolarization-induced Ca2+ entry; type: cell-based

T1 sequence (P21554 whole entry): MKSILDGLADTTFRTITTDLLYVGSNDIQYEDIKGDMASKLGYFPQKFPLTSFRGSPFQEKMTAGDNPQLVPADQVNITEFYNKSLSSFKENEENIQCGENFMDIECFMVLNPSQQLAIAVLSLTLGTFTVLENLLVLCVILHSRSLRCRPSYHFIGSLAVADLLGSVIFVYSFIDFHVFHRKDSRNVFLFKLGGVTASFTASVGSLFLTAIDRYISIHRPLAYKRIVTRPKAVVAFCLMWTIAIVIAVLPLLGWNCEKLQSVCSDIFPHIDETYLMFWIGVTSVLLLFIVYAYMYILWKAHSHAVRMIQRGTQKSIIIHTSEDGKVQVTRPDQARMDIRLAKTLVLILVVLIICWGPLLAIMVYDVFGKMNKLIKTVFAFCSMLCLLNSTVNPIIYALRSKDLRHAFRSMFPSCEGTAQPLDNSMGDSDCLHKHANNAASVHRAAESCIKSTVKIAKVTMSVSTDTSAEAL
T2 sequence (P34972 whole entry): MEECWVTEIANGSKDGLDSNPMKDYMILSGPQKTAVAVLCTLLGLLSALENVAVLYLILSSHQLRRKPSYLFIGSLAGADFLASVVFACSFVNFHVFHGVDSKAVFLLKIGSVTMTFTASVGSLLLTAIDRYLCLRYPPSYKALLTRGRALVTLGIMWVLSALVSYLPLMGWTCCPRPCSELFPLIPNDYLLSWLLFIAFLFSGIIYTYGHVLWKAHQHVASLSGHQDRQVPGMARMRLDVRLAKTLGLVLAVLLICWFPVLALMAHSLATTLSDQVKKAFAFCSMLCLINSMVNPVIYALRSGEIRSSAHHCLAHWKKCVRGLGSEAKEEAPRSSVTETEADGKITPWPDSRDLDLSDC
Chain of Glycogen synthase kinase-3 beta (P49841 whole entry): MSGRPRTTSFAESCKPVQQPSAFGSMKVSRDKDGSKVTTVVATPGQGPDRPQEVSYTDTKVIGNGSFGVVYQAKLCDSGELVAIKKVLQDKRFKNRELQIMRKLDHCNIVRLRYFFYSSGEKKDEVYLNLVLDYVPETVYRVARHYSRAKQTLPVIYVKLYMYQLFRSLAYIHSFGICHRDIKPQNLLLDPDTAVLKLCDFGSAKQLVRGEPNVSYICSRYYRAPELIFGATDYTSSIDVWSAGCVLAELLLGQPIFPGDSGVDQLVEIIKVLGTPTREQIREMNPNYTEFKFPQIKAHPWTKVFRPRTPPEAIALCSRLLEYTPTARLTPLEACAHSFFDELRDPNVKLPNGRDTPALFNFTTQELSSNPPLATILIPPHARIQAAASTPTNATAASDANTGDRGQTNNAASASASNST

Activity (Cannabinoid receptor 2 [5])	SMILES	Ki (Cannabinoid receptor 1 [1])	Ki (Cannabinoid receptor 2 [2])	IC50 (Cannabinoid receptor 1 [3])	IC50 (Cannabinoid receptor 2 [4])	Activity (Cannabinoid receptor 2 [6])	Activity (Cannabinoid receptor 2 [7])	inhibition (INH) [8]	inhibition (INH) [9]
	CCCCCCCN1C(=O)C2C3c4ccccc4C(C)(c4ccccc43)C2C1=O (configuration not stated)	> 10 µM	0.98 µM	> 10 µM	3.86 µM				
	CCCCCCCNCC12c3ccccc3C(c3ccccc31)C1C(=O)NC(=O)C12 (configuration not stated)	> 10 µM	1.01 µM	> 10 µM	3.93 µM				
inactive	CCCCCCN1C(=O)C2C3c4ccccc4C(c4ccccc43)C2C1=O (configuration not stated)	> 10 µM	2.06 µM	> 10 µM	8.14 µM				
	O=C1NC(=O)C2C3c4ccccc4C(c4ccccc43)C12 (configuration not stated)	> 10 µM	> 10 µM	> 10 µM	> 10 µM				
	CCCCCCCN1C(=O)C2C3c4ccccc4C(Br)(c4ccccc43)C2C1=O (configuration not stated)	> 10 µM	> 10 µM	> 10 µM	> 10 µM				
	CCCCCCCN1C(=O)C2C3c4ccccc4C(c4cc(Cl)ccc43)C2C1=O (configuration not stated)	> 10 µM	1.74 µM	> 10 µM	6.85 µM				
	CCCCCCCN1C(=O)C2C3c4ccccc4C(Cl)(c4ccccc43)C2C1=O (configuration not stated)	> 10 µM	2.51 µM	> 10 µM	9.88 µM				
	CCCCCCCNCC12c3ccccc3C(c3ccccc31)C1C(=O)N(CCCCCCC)C(=O)C12 (configuration not stated)	> 10 µM	> 10 µM	> 10 µM	> 10 µM				
	CCCCCCCCN1C(=O)C2C3c4ccccc4C(c4ccccc43)C2C1=O (configuration not stated)	> 10 µM	2.22 µM	> 10 µM	8.74 µM				
	CCCCCCCN1C(=O)C2C3c4ccccc4C(c4ccccc43)C2C1=O (configuration not stated)	3.77 µM	2.01 µM	9.35 µM	7.94 µM				
	CCCCCCCOCC12c3ccccc3C(c3ccccc31)C1C(=O)NC(=O)C12 (configuration not stated)	> 10 µM	0.23 µM	> 10 µM	0.9 µM	Active	Active	Not Active	Not Active
	CCCCCCCOCC12c3ccccc3C(c3ccccc31)C1C(=O)N(CCCCCCC)C(=O)C12 (configuration not stated)	> 10 µM	> 10 µM	> 10 µM	> 10 µM				
	CCCCCCN1C(=O)C2C3c4ccccc4C(C)(c4ccccc43)C2C1=O (configuration not stated)	> 10 µM	1.01 µM	> 10 µM	3.93 µM				
